Data: ChEMBL document CHEMBL4041550, “Structure-Activity Relationship Study of QL47: A Broad-Spectrum Antiviral Agent” (ACS Med Chem Lett, 2017)
Active and inactive are the calls of the source. No cut-off for these calls is given here.

Key:
[1] = test system: dengue virus type 2; assay: Antiviral activity against Dengue virus serotype 2 strain New Guinea C infected in HuH7 cells assessed as reduction in log-fold change by measuring focus forming unit at 2 uM measured at 24 hrs post infection by focus forming assay relative to control; format: functional, Thailand/NGS-C/1944
Method in brief: (§1)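 DENV2-infected Huh7 cells treated with compound at 2 or 10 μM. Infectious virus secreted into culture supernatants at 24 h post-infection/treatment was titred by focus-forming assay. Result expressed as log-fold change relative to DMSO treatment.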

[2] = test system: dengue virus type 2; assay: Antiviral activity against Dengue virus serotype 2 replicon harboring GVD mutant infected in HuH7 cells assessed as reduction in viral RNA translation at 10 uM measured at 6 hrs post infection by luciferase reporter gene assay relative to control; format: functional; parameters: scale not given: the % may be the effect or the level left
Method in brief: (§2)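 Huh7 cells transfected with in vitro-transcribed nonreplicative DENV2(GVD) reporter replicon RNA, then treated immediately with compound at 2 or 10 μM. Intracellular firefly luciferase activity read 6 h post-transfection as a measure of RNA translation and expressed relative to DMSO-treated samples. Mean ± SD of experimental duplicates, n = 3 repeats.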

[3] = Cytotoxicity against human HuH7 cells measured after 24 hrs by CellTiter-Glo luminescent cell viability assay; format: cell-based, Huh-7
Method in brief: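 DENV2-infected Huh7 cells treated across a concentration range; cell viability read 24 h later. CC50 (50% cytotoxicity) derived by non-linear regression; mean ± SD of experimental duplicates, n ≥ 2 repeats.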

[4] = test system: dengue virus type 2; assay: Antiviral activity against Dengue virus serotype 2 replicon harboring GVD mutant infected in HuH7 cells assessed as reduction in viral RNA translation at 2 uM measured at 6 hrs post infection by luciferase reporter gene assay relative to control; format: functional; parameters: scale not given: the % may be the effect or the level left; method in brief: as §2
[5] = test system: dengue virus type 2; assay: Antiviral activity against Dengue virus serotype 2 strain New Guinea C infected in HuH7 cells assessed as reduction in log-fold change by measuring focus forming unit at 10 uM measured at 24 hrs post infection by focus forming assay relative to control; format: functional, Thailand/NGS-C/1944; method in brief: as §1
[6] = Half life in mouse hepatic microsomes at 1 uM in presence of NADPH by LC-MS/MS method; format: ADME, Microsome; conditions: liver microsomes
Method in brief: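 Compound incubated with mouse liver microsomes; half-life (T1/2, min) of the compound reported as a measure of metabolic stability.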

[7] = test system: dengue virus type 2; assay: Antiviral activity against Dengue virus serotype 2 strain New Guinea C infected in HuH7 cells at < 10 uM measured at 24 hrs post infection by focus forming assay; format: functional, cell-based; conditions: Thailand/NGS-C/1944
Method in brief: (§3)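 Huh7 cells infected with DENV2, then treated with compound; screened at 2 and 10 μM. Infectious virus secreted into supernatant at 24 h post-infection/treatment titrated by focus-forming assay; expressed as log-fold change relative to DMSO. IC90 (1-log10 drop in infectious progeny) from concentration range by non-linear regression; mean ± SD of experimental duplicates, n ≥ 2 repeats.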

[8] = test system: dengue virus type 2; assay: Antiviral activity against Dengue virus serotype 2 strain New Guinea C infected in HuH7 cells at […] to 10 uM measured at 24 hrs post infection by focus forming assay; format: functional, cell-based; conditions: Thailand/NGS-C/1944; method in brief: as §3
[9] = test system: dengue virus type 2; assay: Antiviral activity against Dengue virus serotype 2 strain New Guinea C infected in HuH7 cells measured at 24 hrs post infection by focus forming assay; format: functional; conditions: Thailand/NGS-C/1944, Huh-7, 24 h
Method in brief: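 Huh7 cells infected with DENV2, then treated with a range of compound concentrations. Viral yield measured 24 h later by titration of infectious particles in supernatants; in parallel, cell viability measured. IC90 (1-log10 reduction in infectious progeny) and CC50 derived by non-linear regression. Mean ± SD of experimental duplicates, n ≥ 2 repeats.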

[10] = test system: Vero; assay: Antiviral activity against Respiratory syncytial virus A2 infected in Vero cells at 2.5 uM pretreated for 7 days followed by viral infection by crystal violet staining based plaque formation assay; format: functional, cell-based; conditions: Human respiratory syncytial virus A2
[11] = test system: Kunjin virus; assay: Antiviral activity against West Nile virus Kunjin infected in HuH7 cells at 2 uM measured at 24 hrs post infection by crystal violet staining based plaque formation assay; format: functional, cell-based
Method in brief: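 Huh7 cells infected with West Nile virus, then treated with 2 μM for 24 h. Infectious virus released to supernatants quantified by plaque assay and plotted relative to DMSO-treated samples; mean ± SD of experimental duplicates, n ≥ 2 repeats.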

[12] = test system: Vesicular stomatitis Indiana virus; assay: Antiviral activity against Vesicular stomatitis virus Indiana infected in Vero cells at 4 uM measured at 6 hrs post infection by crystal violet staining based plaque formation assay; format: functional, cell-based
Method in brief: (§4)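 Vero cells infected with poliovirus or VSV, then treated with 4 μM compound for 12 h (poliovirus) or 6 h (VSV). Infectious virus released to supernatants quantified by plaque-forming assay, plotted relative to DMSO-treated samples. Mean ± SD of experimental duplicates, n ≥ 2 repeats.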

[13] = test system: Enterovirus C; assay: Antiviral activity against Polio virus Chat infected in Vero cells at 4 uM measured at 12 hrs post infection by crystal violet staining based plaque formation assay; format: functional, cell-based; method in brief: as §4

Row | SMILES | Activity [1] | Activity [2] | CC50 at 24 h [3] | Activity [4] | Activity [5] | half-life at 1 µM [6] | Activity [7] | Activity [8] | IC90 [9] | Activity [10] | Activity [11] | Activity [12] | Activity [13]
1 | C=CC(=O)Nc1cc(-n2c(=O)ccc3cnc4ccc(N5CCN(c6ccccc6)CC5)cc4c32)ccc1C | 0.1 log10FFU/ml | 2% | 44 µM | 0% | 0 log10FFU/ml | 5 min |  |  |  |  |  |  | 
2 | C=CC(=O)Nc1cc(-n2c(=O)ccc3cnc4ccc(-c5cnn(C)c5)cc4c32)ccc1C | 1 log10FFU/ml | 34% | > 160 µM | 40% | 4 log10FFU/ml | 4.1 min |  |  |  |  |  |  | 
3 | C=CC(=O)Nc1cc(-n2c(=O)ccc3cnc4ccc(-c5ccc(N)nc5)cc4c32)ccc1C | 0.8 log10FFU/ml | 75% | 75 µM | 44% | 4 log10FFU/ml | 6.4 min |  |  |  |  |  |  | 
4 | C=CC(=O)N1CCc2ccc(-n3c(=O)ccc4cnc5ccc(-c6ccc(S(=O)(=O)NC(C)(C)C)cc6)cc5c43)cc21 | 0 log10FFU/ml | 100% | 13 µM | 81% | 1.9 log10FFU/ml | 2.3 min |  |  |  |  |  |  | 
5 | C=CC(=O)Nc1cc(-n2c(=O)ccc3cnc4ccc(-c5cnc6ccccc6c5)cc4c32)ccc1C | 2.7 log10FFU/ml | 95% | > 160 µM | 82% | 4 log10FFU/ml | 1.3 min |  |  |  |  |  |  | 
6 | CCC(=O)N1CCc2ccc(-n3c(=O)ccc4cnc5ccc(-c6cnn(C)c6)cc5c43)cc21 |  |  |  |  |  |  | inactive |  |  |  |  |  | 
7 | C=CC(=O)Nc1cc(-n2c(=O)ccc3cnc4ccc(Nc5cnn(C)c5)cc4c32)ccc1C | 0 log10FFU/ml | 24% | 107 µM | 23% | 0.4 log10FFU/ml | 7.9 min |  |  |  |  |  |  | 
8 | C=CC(=O)Nc1cc(-n2c3c(ccc2=O)CCc2ccc(-c4ccc5ccncc5c4)cc2-3)ccc1C | 0.5 log10FFU/ml | 88% | > 160 µM | 77% | 0.1 log10FFU/ml |  |  |  |  |  |  |  | 
9 | C=CC(=O)Nc1cc(-n2c(=O)ccc3cnc4ccc(-c5ccc6c(c5)OCO6)cc4c32)ccc1C | 2.8 log10FFU/ml | 94% | 46 µM | 32% | 4 log10FFU/ml | 2.7 min |  |  |  |  |  |  | 
10 | C=CC(=O)N1CCC[C@@H](n2nc(-c3ccc(Oc4ccccc4)cc3)c3c(N)ncnc32)C1 |  |  |  |  |  |  |  | inactive |  |  |  |  | 
11 | C=CC(=O)N1CCc2ccc(N3C(=O)NCc4cnc5ccc(-c6cnn(C)c6)cc5c43)cc21 | 0.1 log10FFU/ml | 53% | 68 µM | 49% | 0.8 log10FFU/ml | 2 min |  |  |  |  |  |  | 
12 | C=CC(=O)Nc1cc(-n2c(=O)ccc3cnc4ccc(-c5cn[nH]c5)cc4c32)ccc1C | 0.8 log10FFU/ml | 76% | 77 µM | 29% | 4 log10FFU/ml | 6.5 min |  |  |  |  |  |  | 
13 | C=CC(=O)Nc1cc(-n2c(=O)ccc3cnc4ccc(-c5cnn(C)c5)cc4c32)ccc1C(=O)N(C)C | 2 log10FFU/ml | 93% | 83 µM | 4% | 4 log10FFU/ml |  |  |  |  |  |  |  | 
14 | C=CC(=O)Nc1cc(-n2c(=O)ccc3ccc4ccc(-c5cnn(C)c5)cc4c32)ccc1C | 4 log10FFU/ml | 95% | > 160 µM | 76% | 4 log10FFU/ml | 4 min |  |  |  |  |  |  | 
15 | C=CC(=O)N1CCc2ccc(-n3c(=O)ccc4cnc5ccc(-c6cnn(C)c6)cc5c43)cc21 | 4 log10FFU/ml | 98% | 67 to 68 µM | 94% | 4 log10FFU/ml | 1.2 min |  |  | 343 nM | Active | Active | Active | Active
16 | C=CC(=O)Nc1cc(-n2c(=O)ccc3cnc4ccc(-c5cnn(C)c5)cc4c32)ccc1OCCNC(C)=O | 1.1 log10FFU/ml | 90% | 99 µM | 39% | 4 log10FFU/ml |  |  |  |  |  |  |  | 
17 | C=CC(=O)N1CCc2ccc(-n3c(=O)n(C)c4cnc5ccc(-c6cnn(C)c6)cc5c43)cc21 | 2.5 log10FFU/ml | 99% | 79 µM | 94% | 4 log10FFU/ml | 2 min |  |  |  |  |  |  | 
18 | C=CC(=O)Nc1cc(-n2c(=O)ccc3cnc4ccc(N5CCOCC5)cc4c32)ccc1C | 0.1 log10FFU/ml | 23% | 103 µM | 0% | 1.2 log10FFU/ml | 9 min |  |  |  |  |  |  | 
19 | Cc1c(NC(=O)c2ccc(C(C)(C)C)cc2)cccc1-c1cn(C)c(=O)c(Nc2ccc(C(=O)N3CCOCC3)cc2)n1 |  |  |  |  |  |  |  | inactive |  |  |  |  | 
20 | C=CC(=O)Nc1cc(-n2c(=O)ccc3cnc4ccc(-c5cnn(C)c5)cc4c32)ccc1F | 4 log10FFU/ml | 99% | 105 µM | 97% | 4 log10FFU/ml | 4.5 min |  |  |  |  |  |  | 
21 | C=CC(=O)Nc1cc(-n2c(=O)ccc3cnc4ccc(-c5cnn(C)c5)cc4c32)ccc1C(=O)O | 0 log10FFU/ml | 19% | > 160 µM | 3% | 0 log10FFU/ml |  |  |  |  |  |  |  | 
22 | C=CC(=O)Nc1cc(-n2c3c(ccc2=O)CCc2ccc(-c4cnn(C)c4)cc2-3)ccc1C | 0.5 log10FFU/ml | 60% | > 160 µM | 49% | 1 log10FFU/ml |  |  |  |  |  |  |  | 
23 | C=CC(=O)Nc1cc(-n2c(=O)ccc3cnc4ccc(-c5ccc(NS(C)(=O)=O)cc5)cc4c32)ccc1C |  |  |  |  |  |  |  | inactive |  |  |  |  | 
24 | C=CC(=O)Nc1cc(-n2c(=O)ccc3ccc4ccc(-c5ccc6ccncc6c5)cc4c32)ccc1C | 1.9 log10FFU/ml | 94% | 75 µM | 82% | 4 log10FFU/ml | 9 min |  |  |  |  |  |  | 
25 | Cc1ccc(-n2c(=O)ccc3ccc4ccc(-c5ccc6ccncc6c5)cc4c32)cc1NC(=O)/C=C/CN(C)C | 3.3 log10FFU/ml | 66% | 21 µM | 17% | 4 log10FFU/ml | 6.3 min |  |  |  |  |  |  | 
26 | C=CC(=O)Nc1cc(-n2c(=O)ccc3ccc4ccc(-c5cn[nH]c5)cc4c32)ccc1C | 2 log10FFU/ml | 79% | 29 µM | 39% | 4 log10FFU/ml | 4 min |  |  |  |  |  |  | 
27 | C=CC(=O)N1CCc2ccc(-n3c(=O)n(C)c4cnc5ccc(-c6ccc7ccncc7c6)cc5c43)cc21 | 2 log10FFU/ml | 98% | 126 µM | 77% | 4 log10FFU/ml | 2 min |  |  |  |  |  |  | 
